An excerpt weighted towards active compounds, which were near 2.6% of everything screened.
NadD block – inhibitors of S. aureus NadD, primary screen, biochemical, colorimetric, uHTS; Nicotinate-nucleotide adenylyltransferase NadD (Staphylococcus aureus N315); purified NadD enzyme, colorimetric absorbance read-out; inhibition, % at 20 µM; actives 0.78% (n = 360,000); AID 602399, 2012; in the data active means inhibition above about 26%
STEP inh – STEP phosphatase inhibitors, primary screen, biochemical, fluorescence intensity, uHTS; Tyrosine-protein phosphatase non-receptor type 5 (Homo sapiens), P54829; recombinant STEP, OMFP fluorogenic substrate; inhibition, % at 20 µM; actives 0.25% (n = 360,000); AID 588621, 2011;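 active means inhibition at 20 µM, scaled per plate between control wells, above about 37%, limit read from the data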;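 further: 0% = DMSO with enzyme and substrate and 100% = substrate only without enzyme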
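Assay system: isolated STEP enzyme. Buffer or medium: pH 6.0 Bis-Tris with DTT and Tween 20. Also added: fluorogenic phosphatase substrate OMFP at 25 µM final. Dosing: 20 µM, 1% DMSO. Timing: 20 min reaction, room temperature, in the dark. Measured by: fluorescence intensity, excitation 480 nm, emission 540 nm. Evaluation: normalized % inhibition.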
rCAG binder – binders of r(CAG) RNA repeats, primary screen, biochemical, fluorescence; r(CAG) RNA repeat, TO-PRO-1 dye displacement fluorescence; inhibition, % at 3 µM; actives 1.3% (n = 370,000); AID 651821, 2012;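 active means inhibition above the plate cutoff, the mean of all test compounds on that plate plus 3 SD, cut at about 35% in these data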;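 further: 0% = DMSO alone and 100% = 100 µM mitoxantrone as full dye displacement; higher means more dye released from RNA so lower well fluorescence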
LMPTP block – LMPTP phosphatase inhibitors, primary screen, biochemical, fluorescence intensity, uHTS; AID 651560, 2012; recombinant LMPTP-A, OMFP fluorogenic substrate; actives 0.22% (n = 360,000); inhibition, % at 20 µM; Low molecular weight phosphotyrosine protein phosphatase (Homo sapiens), P24666;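 active means compounds that cut the enzyme signal by at least half of the control window in the single-dose screen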;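 further: plate controls were DMSO wells with enzyme plus substrate for no effect and substrate without enzyme for full effect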
Target sequence (P24666 whole entry, looked up): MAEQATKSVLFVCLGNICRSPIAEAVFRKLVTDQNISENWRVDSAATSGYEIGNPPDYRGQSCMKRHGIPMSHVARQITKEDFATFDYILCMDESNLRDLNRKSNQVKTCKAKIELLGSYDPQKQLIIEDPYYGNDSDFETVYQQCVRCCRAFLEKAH
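Material: LMPTP-A; amount: 0.625 nM enzyme; doses: single 20 µM dose; times: reaction 50 min, room temperature, dark; technique: fluorescence intensity of OMFP turnover product; benchmarks: no-enzyme and uninhibited controls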
Scp-1 inhibitor – Scp-1 phosphatase inhibitors, primary screen, biochemical, colorimetric, uHTS; Carboxy-terminal domain RNA polymerase II polypeptide A small phosphatase 1 (Homo …; Recombinant Scp1, phosphopeptide, malachite green phosphate absorbance; inhibition, % at 20 µM; actives 0.88% (n = 340,000); AID 493091, 2011;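 active means inhibition above about 50% at 20 µM, limit read from the data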;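 further: plate controls were DMSO wells with enzyme for no effect and wells lacking enzyme for full effect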
Target sequence (Q9GZU7 76-261 limits assumed): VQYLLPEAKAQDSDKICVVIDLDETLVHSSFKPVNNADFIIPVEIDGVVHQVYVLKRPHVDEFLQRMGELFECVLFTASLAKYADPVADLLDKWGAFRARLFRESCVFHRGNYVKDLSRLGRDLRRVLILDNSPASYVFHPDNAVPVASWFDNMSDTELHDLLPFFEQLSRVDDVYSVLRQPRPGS
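Test system: SCP-1 phosphatase catalytic domain, residues 76-261 | Compound dosing: One concentration, 20 µM, with 1.0% DMSO | Schedule: 45 min room-temperature reaction, 5 min colour, 30 min stabiliser | Detection: Absorbance at 630 nm | Read-out basis: % inhibition of SCP-1 phosphate liberation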
NadD inh conf – inhibitors of S. aureus NadD, confirmation, biochemical, colorimetric, single concentration. actives 13% (n = 2,000). purified S. aureus NadD, colorimetric enzyme assay. inhibition, % at 20 µM. AID 624309, 2012. shares compounds with NadD block; in the data active means inhibition mostly above about 42%, no sharp cut-off; inactive means mostly below about 42%
Active calls of the source: *; . = not tested or not shown.

SMILES | NadD block | STEP inh | rCAG binder | LMPTP block | Scp-1 inhibitor | NadD inh conf
Cc1ccc(CNC(=O)c2cc3c(=O)n4ccccc4nc3n(Cc3ccco3)c2=N)cc1 | 40* | 5 | 17 | 15 | 10 | 32
CCN(CC)C(=O)c1ccc(/C=C/c2c[nH]c3ccccc23)[n+](C)c1 | 1 | -8 | -20 | 4 | 8 | .
COc1cccc(N(C(=O)Cn2nnc(-c3cccs3)n2)C(C(=O)NC2CCCCC2)c2ccncc2)c1 (stereo not drawn) | 33* | -2 | -2 | 2 | -11 | 5
COc1ccc(/C=N/NC(=O)c2nc(-c3ccccc3)cc(-c3ccccc3)n2)cc1 | 39* | 2 | 10 | 6 | -2 | 6
Cc1ccc(-c2nc(NC(=O)CSc3nnnn3-c3ccccc3)ns2)cc1 | -5 | -2 | 3 | 2 | -2 | .
O=[N+]([O-])c1ccc(Cl)c(S(=O)(=O)Nc2ccc(-c3ccc(N4CCOCC4)nn3)cc2)c1 | 18 | -1 | 27 | 1 | 7 | .
O=C(Nc1ccccc1C(=O)NC(Cc1c[nH]c2ccccc12)C(=O)O)c1ccccc1 (stereo not drawn) | -5 | 0 | 33 | -1 | -10 | .
CC(C)C[C@H]1CN([C@@H](CC(C)C)CN2CCC[C@H]2CN2C(=O)C(=O)NC[C@@H]2Cc2ccc(O)cc2)C(=O)C(=O)N1CC1CCCCCC1 | 30* | . | 4 | -1 | . | 21
Cc1cccc(-n2nc(C(=O)Nc3ccccc3)n3c(=O)cc(-c4ccccc4)nc23)c1 | 30* | 3 | 0 | 3 | -5 | -9
C=CCn1c(SCc2cccc(C(F)(F)F)c2)nnc1-c1ccc(OC)cc1 | . | . | -4 | . | . | .
COC(=O)[C@]12C[C@H](CC(=O)NCc3cccc(C(F)(F)F)c3)C(=O)N(Cc3ccc(Cl)cc3Cl)C1=C[C@H](C(C)C)O[C@@H]2C1CC1 | . | . | 2 | . | . | .
Cc1ccc(N2C(=O)CC(N(CCc3ccccc3)C(=S)Nc3ccc(N(C)C)cc3)C2=O)cc1 (stereo not drawn) | 37* | -2 | 18 | 3 | 1 | 35*
CN(C(=O)c1ccccc1OCC(=O)Nc1ccc(Br)cc1)c1ccccc1 | . | . | 1 | . | . | .
COc1cc([N+](=O)[O-])c(OC)cc1Nc1ccccc1C(=O)O | . | . | 6 | . | . | .
S=c1[nH]nc(-c2ccccc2)n1/N=C/C=C/c1ccco1 | 0 | 0 | 28 | -1 | -5 | .
COC(=O)c1ccc(N2C(c3ccsc3)=Cc3cc4c(cc3C2CC(=O)c2ccco2)OCO4)cc1 (stereo not drawn) | 31* | . | 11 | 0 | . | 16
CCOC(=O)N1CCN(C(=O)C[C@H]2C[C@@]3(C(=O)OC)C(=C[C@H](C(C)(C)C)O[C@@H]3C)N(Cc3cccc4ccccc34)C2=O)CC1 | . | . | 0 | . | . | .
COc1ccc(C2=NN(C(=O)CSc3nc(=O)n4cccc(C)c4n3)C(c3ccc(C)cc3)C2)cc1 (stereo not drawn) | 36* | 4 | 4 | 6 | 7 | 9
Cc1cc(=O)n2[nH]c(-c3ccsc3-n3c(C)ccc3C)cc2n1 | 31* | -1 | 26 | 20 | 47 | 16
Cc1cc(C)cc(NC(=O)C(OC(=O)c2ccc(NC(=O)CC#N)cc2)c2ccccc2)c1 (stereo not drawn) | 40* | -3 | 31 | 4 | -13 | 45*
CC(C)=CCC/C(C)=C/CNC(=O)C[C@H]1C[C@H](C(=O)N(C(C)C)C(C)C)[C@@]2(C)c3[nH]c4cc(-c5ccco5)ccc4c3CCN2C1=O | 33* | 2 | 15 | 4 | -7 | -2

Bioassay records from PubChem.
